# Laboratory results from ChEMBL document CHEMBL2331212 (Bioorg Med Chem, 2013).
# Values joined by “and” are separate entries in the source; they are usually repeats but may differ in a detail not shown here. Equal values may be shown once. Active and inactive are the calls of the source. The rule behind the calls is not given here.
# Tests used:
# [1] = biological target: T1, D(2) dopamine receptor (Homo sapiens, UniProt P14416); experiment: Displacement of [3H]spiperone from human dopamine D2long receptor expressed in CHO cells; type: cell-based
# [2] = biological target: D(3) dopamine receptor (Homo sapiens, UniProt P35462); experiment: Displacement of [3H]spiperone from human dopamine D3 receptor expressed in CHO cells; type: cell-based
# [3] = biological target: T2, D(4) dopamine receptor (Homo sapiens, UniProt P21917); experiment: Displacement of [3H]spiperone from human dopamine D4.4 receptor expressed in CHO cells; type: cell-based
# T2 sequence (P21917 whole entry): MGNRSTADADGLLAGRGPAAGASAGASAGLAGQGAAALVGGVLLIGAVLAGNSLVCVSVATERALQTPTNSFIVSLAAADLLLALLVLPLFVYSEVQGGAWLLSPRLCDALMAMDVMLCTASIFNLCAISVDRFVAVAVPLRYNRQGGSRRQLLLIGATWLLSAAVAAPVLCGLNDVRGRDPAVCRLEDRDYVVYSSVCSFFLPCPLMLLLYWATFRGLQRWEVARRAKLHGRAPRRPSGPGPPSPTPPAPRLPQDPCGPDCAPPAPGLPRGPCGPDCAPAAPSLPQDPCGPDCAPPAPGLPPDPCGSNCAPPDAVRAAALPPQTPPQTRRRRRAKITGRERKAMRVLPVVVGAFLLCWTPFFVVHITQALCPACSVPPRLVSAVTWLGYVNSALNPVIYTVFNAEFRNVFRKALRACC
# [4] = biological target: T1, D(2) dopamine receptor; experiment: Displacement of [3H]spiperone from human dopamine D2short receptor expressed in CHO cells; type: cell-based
# [5] = biological target: D(1A) dopamine receptor (Bos taurus, UniProt Q95136); experiment: Displacement of [3H]SCH23390 from dopamine D1 receptor in bovine striatum
# Method in brief: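 Bovine striatal homogenate was incubated with [3H]SCH 23390 and test compounds under the same binding conditions as the D2-family assays. Competition curves were fitted by sigmoid non-linear regression with logEC50 and Hill coefficient free. EC50 was converted to Ki by Cheng–Prusoff. Each experiment was run in triplicate.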
# [6] = biological target: T3, D(4) dopamine receptor (Homo sapiens) (UniProt P21917); experiment: Partial agonist activity at human D4.4 receptor expressed in CHO cells assessed as inhibition of forskolin-stimulated cAMP accumulation after 20 mins by luminescence assay relative to quinpirole; type: functional, cell-based
# T3 sequence (whole entry): T2 sequence (P21917 whole entry)
# Method in brief: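 CHO cells expressing D4.4 were seeded 24 h ahead at 10,000 cells/well and washed with Krebs Ringer buffer, pH 7.4. Cells were exposed to graded compound concentrations with forskolin for 20 min at 25 °C. cAMP was read by cAMP-Glo luminescence, a PKA–luciferase readout. Quinpirole served as the reference full agonist. EC50 and Emax were taken from at least three experiments, each in triplicate.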
# [7] = biological target: T3, D(4) dopamine receptor (Homo sapiens); experiment: Antagonist activity at human D4.4 receptor expressed in CHO cells assessed as inhibition of quinpirole-induced reduction in cAMP accumulation after 20 mins by luminescence assay; type: functional, cell-based
# Chain of D(1A) dopamine receptor (Q95136 whole entry): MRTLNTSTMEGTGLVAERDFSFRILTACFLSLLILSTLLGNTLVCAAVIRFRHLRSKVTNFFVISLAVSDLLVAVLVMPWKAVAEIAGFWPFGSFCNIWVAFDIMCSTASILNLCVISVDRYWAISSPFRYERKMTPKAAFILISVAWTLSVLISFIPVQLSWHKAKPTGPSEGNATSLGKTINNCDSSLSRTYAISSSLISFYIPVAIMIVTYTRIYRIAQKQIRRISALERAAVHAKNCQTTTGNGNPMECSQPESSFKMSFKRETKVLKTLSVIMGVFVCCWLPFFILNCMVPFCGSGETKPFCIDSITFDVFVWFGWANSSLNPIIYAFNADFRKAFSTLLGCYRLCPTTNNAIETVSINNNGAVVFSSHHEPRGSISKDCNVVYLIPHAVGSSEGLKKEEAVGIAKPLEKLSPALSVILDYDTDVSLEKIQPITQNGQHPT
# Chain of D(3) dopamine receptor (P35462 whole entry): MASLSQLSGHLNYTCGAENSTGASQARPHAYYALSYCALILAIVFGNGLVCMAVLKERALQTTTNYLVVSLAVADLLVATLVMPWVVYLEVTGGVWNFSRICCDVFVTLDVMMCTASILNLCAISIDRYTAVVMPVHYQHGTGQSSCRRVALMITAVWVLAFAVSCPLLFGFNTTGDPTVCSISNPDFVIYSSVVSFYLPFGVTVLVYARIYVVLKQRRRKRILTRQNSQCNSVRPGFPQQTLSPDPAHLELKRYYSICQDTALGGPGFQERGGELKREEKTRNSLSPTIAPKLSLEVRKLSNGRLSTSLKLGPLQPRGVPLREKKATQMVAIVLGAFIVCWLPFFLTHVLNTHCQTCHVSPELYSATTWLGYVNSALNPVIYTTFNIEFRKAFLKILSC
# T1 sequence (P14416 whole entry): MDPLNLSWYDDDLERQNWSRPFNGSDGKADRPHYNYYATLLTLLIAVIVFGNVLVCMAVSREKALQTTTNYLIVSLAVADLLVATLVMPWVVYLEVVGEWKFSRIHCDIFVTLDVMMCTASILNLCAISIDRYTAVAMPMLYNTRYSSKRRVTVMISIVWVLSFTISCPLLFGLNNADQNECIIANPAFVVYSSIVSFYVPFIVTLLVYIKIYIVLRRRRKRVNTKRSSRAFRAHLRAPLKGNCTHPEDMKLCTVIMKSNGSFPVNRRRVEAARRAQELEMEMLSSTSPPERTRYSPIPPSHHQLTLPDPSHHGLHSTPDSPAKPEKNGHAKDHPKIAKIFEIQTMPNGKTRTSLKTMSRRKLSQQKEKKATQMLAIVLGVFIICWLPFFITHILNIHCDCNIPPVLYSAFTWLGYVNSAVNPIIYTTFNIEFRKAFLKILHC
Ki [1],Ki [2],Ki [3],Ki [4],Ki [5],Efficacy [6] [%],inhibition [7],Structure (SMILES)
39 nM,18 nM,45 nM,28 nM,2600 nM,,,c1ccc(-n2cc(CN3CCN(c4cc5ccc4CCc4ccc(cc4)CC5)CC3)cn2)cc1
,,,,440 nM,,,NCCc1ccc(O)c(O)c1 [DOPAMINE]
,,,,1600 nM,40,,c1ccc(N2CCN(Cc3cnn(-c4ccccc4)c3)CC2)cc1
55 nM and 350 nM,20 nM and 23 nM,2.5 nM and 4.5 nM,33 nM and 240 nM,1500 nM and 1700 nM,19,Active,c1ccc(N2CCN(Cc3cnn(-c4cc5ccc4CCc4ccc(cc4)CC5)c3)CC2)cc1
